Source: paper PMC3517043 (ChemMedChem, 2012)
In brackets after ≈: the same amount, converted by molar mass. Read-outs that look alike come from different tables or passages of the source. Square brackets hold non-standard residues; d marks the D form. Ends that are not written are not given here. Peptide text beside a SMILES is read from it. NMeI = CC[C@H](C)[C@H](NC)C(=O)O; NMeV = CN[C@H](C(=O)O)C(C)C; NMeA = CN[C@@H](C)C(=O)O; Sar = CNCC(=O)O

Columns and labels:
[1] = Solubility by filtration assay; format: physicochemical; conditions: pH 7.4
[2] = tested on: differentiated PC-12 cells; assay: Toxicity of peptides alone, MTT cell viability assay; format: cell-based, rat; conditions: peptide alone at 50 μM, 24 h
Method in brief: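 PC-12 cells differentiated with nerve growth factor (50 ng/mL) for 48 h. Peptide dissolved in a small amount of 60 mM NaOH, diluted to 50 μM in culture medium, and incubated alone with cells for 24 h. Viability read by MTT kit. Controls were NaOH at matching concentration and medium alone. Percentage viability was scaled to 1 μM staurosporine, taken as 100% loss.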

[3] = tested on: Aβ42-induced toxicity in differentiated PC-12 cells; format: cell-based, rat; conditions: for IC50: 24 h; for Decrease in activity relative to the corresponding N-Me-A analogue (MTT): original side-chain restored versus N-Me-A at the same position
[4] = tested on: Aβ42-induced toxicity in differentiated PC-12 cells; format: cell-based, rat; conditions: for IC50: 48 h; for Decrease in activity relative to the corresponding N-Me-A analogue (LDH): original side-chain restored versus N-Me-A at the same position
Aβ42 = conditions: read-out: IC50, inhibition of Aβ42 hexamer formation; photo-induced cross-linking of unmodified proteins; cited from earlier work
[5] = tested on: mouse primary hippocampal neurons; conditions: cited from earlier work

Molecule	solubility at 1 min ([1]; 10 mM sodium phosphate buffer)	IC50 [3]	IC50 [4]	further results
CC[C@H](C)[C@H](NC(=O)[C@H](C)NC)C(=O)NCC(=O)N[C@@H](CC(C)C)C(=O)N[C@@H](CCSC)C(=O)N[C@H](C(=O)NCC(=O)NCC(=O)N[C@H](C(=O)N[C@H](C(=O)N[C@H](C(=O)N[C@@H](C)C(=O)O)[C@@H](C)CC)C(C)C)C(C)C)C(C)C [[N-Me-A1]Aβ(31–42), (N-Me)A-IGLMVGGWIA] (H-[NMeA]IGLMVGGVVIA-OH; N-terminus assumed)	8 ± 1 µM (≈ 8.91 µg/mL)			Toxicity of the peptide itself (cell viability, MTT) [2]: toxic
CC[C@H](C)[C@H](N)C(=O)N(C)[C@@H](C)C(=O)NCC(=O)N[C@@H](CC(C)C)C(=O)N[C@@H](CCSC)C(=O)N[C@H](C(=O)NCC(=O)NCC(=O)N[C@H](C(=O)N[C@H](C(=O)N[C@H](C(=O)N[C@@H](C)C(=O)O)[C@@H](C)CC)C(C)C)C(C)C)C(C)C [[N-Me-A2]Aβ(31–42), I-(N-Me)A-GLMVGGWIA] (H-I[NMeA]GLMVGGVVIA-OH; N-terminus assumed)	101 ± 18 µM (≈ 112 µg/mL)			
CC[C@H](C)[C@H](N)C(=O)N[C@H](C(=O)N(C)[C@@H](C)C(=O)N[C@@H](CC(C)C)C(=O)N[C@@H](CCSC)C(=O)N[C@H](C(=O)NCC(=O)NCC(=O)N[C@H](C(=O)N[C@H](C(=O)N[C@H](C(=O)N[C@@H](C)C(=O)O)[C@@H](C)CC)C(C)C)C(C)C)C(C)C)[C@@H](C)CC [[N-Me-A3]Aβ(31–42), II-(N-Me)A-LMVGGWIA]	102 ± 16 µM (≈ 119 µg/mL)	18 ± 1 µM	34 ± 3 µM	
CC[C@H](C)[C@H](N)C(=O)N[C@H](C(=O)NCC(=O)N(C)[C@@H](C)C(=O)N[C@@H](CCSC)C(=O)N[C@H](C(=O)NCC(=O)NCC(=O)N[C@H](C(=O)N[C@H](C(=O)N[C@H](C(=O)N[C@@H](C)C(=O)O)[C@@H](C)CC)C(C)C)C(C)C)C(C)C)[C@@H](C)CC [[N-Me-A4]Aβ(31–42), IIG-(N-Me)A-MVGGWIA] (H-IIG[NMeA]MVGGVVIA-OH; N-terminus assumed)	127 ± 37 µM (≈ 141 µg/mL)			
CC[C@H](C)[C@H](N)C(=O)N[C@H](C(=O)NCC(=O)N[C@@H](CC(C)C)C(=O)N(C)[C@@H](C)C(=O)N[C@H](C(=O)NCC(=O)NCC(=O)N[C@H](C(=O)N[C@H](C(=O)N[C@H](C(=O)N[C@@H](C)C(=O)O)[C@@H](C)CC)C(C)C)C(C)C)C(C)C)[C@@H](C)CC [[N-Me-A5]Aβ(31–42), IIGL-(N-Me)A-VGGWIA] (H-IIGL[NMeA]VGGVVIA-OH; N-terminus assumed)	105 ± 20 µM (≈ 115 µg/mL)			
CC[C@H](C)[C@H](N)C(=O)N[C@H](C(=O)NCC(=O)N[C@@H](CC(C)C)C(=O)N[C@@H](CCSC)C(=O)N(C)[C@@H](C)C(=O)NCC(=O)NCC(=O)N[C@H](C(=O)N[C@H](C(=O)N[C@H](C(=O)N[C@@H](C)C(=O)O)[C@@H](C)CC)C(C)C)C(C)C)[C@@H](C)CC [[N-Me-A6]Aβ(31–42), IIGLM-(N-Me)A-GGWIA] (H-IIGLM[NMeA]GGVVIA-OH; N-terminus assumed)	87 ± 18 µM (≈ 98.1 µg/mL)			
CC[C@H](C)[C@H](N)C(=O)N[C@H](C(=O)NCC(=O)N[C@@H](CC(C)C)C(=O)N[C@@H](CCSC)C(=O)N[C@H](C(=O)N(C)[C@@H](C)C(=O)NCC(=O)N[C@H](C(=O)N[C@H](C(=O)N[C@H](C(=O)N[C@@H](C)C(=O)O)[C@@H](C)CC)C(C)C)C(C)C)C(C)C)[C@@H](C)CC [[N-Me-A7]Aβ(31–42), IIGLMV-(N-Me)A-GWIA] (H-IIGLMV[NMeA]GVVIA-OH; N-terminus assumed)	88 ± 14 µM (≈ 103 µg/mL)			
CC[C@H](C)[C@H](N)C(=O)N[C@H](C(=O)NCC(=O)N[C@@H](CC(C)C)C(=O)N[C@@H](CCSC)C(=O)N[C@H](C(=O)NCC(=O)N(C)[C@@H](C)C(=O)N[C@H](C(=O)N[C@H](C(=O)N[C@H](C(=O)N[C@@H](C)C(=O)O)[C@@H](C)CC)C(C)C)C(C)C)C(C)C)[C@@H](C)CC [[N-Me-A8]Aβ(31–42), IIGLMVG-(N-Me)A-WIA] (H-IIGLMVG[NMeA]VVIA-OH; N-terminus assumed)	41 ± 12 µM (≈ 48 µg/mL)	12 ± 1 µM	14 ± 1 µM	
CC[C@H](C)[C@H](N)C(=O)N[C@H](C(=O)NCC(=O)N[C@@H](CC(C)C)C(=O)N[C@@H](CCSC)C(=O)N[C@H](C(=O)NCC(=O)NCC(=O)N(C)[C@@H](C)C(=O)N[C@H](C(=O)N[C@H](C(=O)N[C@@H](C)C(=O)O)[C@@H](C)CC)C(C)C)C(C)C)[C@@H](C)CC [[N-Me-A9]Aβ(31–42), IIGLMVGG-(N-Me)A-VIA] (H-IIGLMVGG[NMeA]VIA-OH; N-terminus assumed)	115 ± 21 µM (≈ 130 µg/mL)	6 ± 1 µM	7 ± 1 µM	Improvement of IC50 relative to the parent peptide (MTT) ([3]; relative to Aβ(31–42)): 3 fold; Improvement of IC50 relative to the parent peptide (LDH) ([4]; relative to Aβ(31–42)): 6 fold
CC[C@H](C)[C@H](N)C(=O)N[C@H](C(=O)NCC(=O)N[C@@H](CC(C)C)C(=O)N[C@@H](CCSC)C(=O)N[C@H](C(=O)NCC(=O)NCC(=O)N[C@H](C(=O)N(C)[C@@H](C)C(=O)N[C@H](C(=O)N[C@@H](C)C(=O)O)[C@@H](C)CC)C(C)C)C(C)C)[C@@H](C)CC [[N-Me-A10]Aβ(31–42), IIGLMVGGV-(N-Me)A-IA]				solubility at 1 min [1]: 121 ± 28 µM (≈ 136 µg/mL)
CC[C@H](C)[C@H](N)C(=O)N[C@H](C(=O)NCC(=O)N[C@@H](CC(C)C)C(=O)N[C@@H](CCSC)C(=O)N[C@H](C(=O)NCC(=O)NCC(=O)N[C@H](C(=O)N[C@H](C(=O)N(C)[C@@H](C)C(=O)N[C@@H](C)C(=O)O)C(C)C)C(C)C)C(C)C)[C@@H](C)CC [[N-Me-A11]Aβ(31–42), IIGLMVGGW-(N-Me)A-A] (H-IIGLMVGGVV[NMeA]A-OH; N-terminus assumed)	86 ± 22 µM (≈ 95.8 µg/mL)	10 ± 1 µM	37 ± 3 µM	
CC[C@H](C)[C@H](N)C(=O)N[C@H](C(=O)NCC(=O)N[C@@H](CC(C)C)C(=O)N[C@@H](CCSC)C(=O)N[C@H](C(=O)NCC(=O)NCC(=O)N[C@H](C(=O)N[C@H](C(=O)N[C@H](C(=O)N(C)[C@@H](C)C(=O)O)[C@@H](C)CC)C(C)C)C(C)C)C(C)C)[C@@H](C)CC [[N-Me-A12]Aβ(31–42)] (H-IIGLMVGGVVI[NMeA]-OH; N-terminus assumed)	28 ± 13 µM (≈ 32.4 µg/mL)			
CC[C@H](C)[C@H](N)C(=O)N[C@H](C(=O)N(C)CC(=O)N[C@@H](CC(C)C)C(=O)N[C@@H](CCSC)C(=O)N[C@H](C(=O)NCC(=O)NCC(=O)N[C@H](C(=O)N[C@H](C(=O)N[C@H](C(=O)N[C@@H](C)C(=O)O)[C@@H](C)CC)C(C)C)C(C)C)C(C)C)[C@@H](C)CC [[N-Me-G3]Aβ(31–42), II-(N-Me)G-LMVGGWIA]	118 ± 11 µM (≈ 136 µg/mL)	26 ± 1 µM		Decrease in activity relative to the corresponding N-Me-A analogue (MTT) [3]: 1.4 fold
CC[C@H](C)[C@H](N)C(=O)N[C@H](C(=O)NCC(=O)N[C@@H](CC(C)C)C(=O)N[C@@H](CCSC)C(=O)N[C@H](C(=O)NCC(=O)N(C)CC(=O)N[C@H](C(=O)N[C@H](C(=O)N[C@H](C(=O)N[C@@H](C)C(=O)O)[C@@H](C)CC)C(C)C)C(C)C)C(C)C)[C@@H](C)CC [[N-Me-G8]Aβ(31–42), IIGLMVG-(N-Me)G-WIA] (H-IIGLMVG[Sar]VVIA-OH; N-terminus assumed)	18 ± 2 µM (≈ 20.8 µg/mL)	28 ± 1 µM	71 ± 20 µM	Decrease in activity relative to the corresponding N-Me-A analogue (MTT) [3]: 2.3 fold; Decrease in activity relative to the corresponding N-Me-A analogue (LDH) [4]: 5.0 fold
CC[C@H](C)[C@H](NC)C(=O)N[C@H](C(=O)NCC(=O)N[C@@H](CC(C)C)C(=O)N[C@@H](CCSC)C(=O)N[C@H](C(=O)NCC(=O)NCC(=O)N[C@H](C(=O)N[C@H](C(=O)N[C@H](C(=O)N[C@@H](C)C(=O)O)[C@@H](C)CC)C(C)C)C(C)C)C(C)C)[C@@H](C)CC [[N-Me-I1]Aβ3(31–42), (N-Me)I-IGLMVGGWIA] (H-[NMeI]IGLMVGGVVIA-OH; N-terminus assumed)	7 ± 1 µM (≈ 8.09 µg/mL)			Toxicity of the peptide itself (cell viability, MTT) ([2]; listed as [N-Me-I1]Aβ(31–42)): as toxic as [N-Me-A1]Aβ(31–42)
CC[C@H](C)[C@H](N)C(=O)N[C@H](C(=O)NCC(=O)N[C@@H](CC(C)C)C(=O)N[C@@H](CCSC)C(=O)N[C@H](C(=O)NCC(=O)NCC(=O)N[C@H](C(=O)N[C@H](C(=O)N(C)[C@H](C(=O)N[C@@H](C)C(=O)O)[C@@H](C)CC)C(C)C)C(C)C)C(C)C)[C@@H](C)CC [[N-Me-I11]Aβ3(31–42), IIGLMVGGW-(N-Me)I-A] (H-IIGLMVGGVV[NMeI]A-OH; N-terminus assumed)	132 ± 34 µM (≈ 153 µg/mL)	13 ± 1 µM	49 ± 3 µM	
CC[C@H](C)[C@H](N)C(=O)N[C@H](C(=O)NCC(=O)N[C@@H](CC(C)C)C(=O)N[C@@H](CCSC)C(=O)N[C@H](C(=O)NCC(=O)NCC(=O)N(C)[C@H](C(=O)N[C@H](C(=O)N[C@H](C(=O)N[C@@H](C)C(=O)O)[C@@H](C)CC)C(C)C)C(C)C)C(C)C)[C@@H](C)CC [[N-Me-V9]Aβ(31–42), IIGLMVGG-(N-Me)V-VIA] (H-IIGLMVGG[NMeV]VIA-OH; N-terminus assumed)	136 ± 18 µM (≈ 157 µg/mL)	6 ± 1 µM	67 ± 8 µM	Decrease in activity relative to the corresponding N-Me-A analogue (LDH) [4]: 9.6 fold
IIGLMVGGVVIA-OH [Aβ(31–42), IIGLMVGGVVIA]		18 ± 1 µM	43 ± 2 µM	solubility at 1 min [1]: 25 ± 4 µM; IC50 (Aβ42): 23 ± 4 µM; Rescue from Aβ42-induced inhibition of miniature excitatory postsynaptic current frequency [5]: rescued
